T cell modulator: T cell immune modulation candidate. 2C CD8+ T cell-vesicle binding, flow cytometry; stronger effect = lower value. response (vesicle binding), % at 7 µM. 0.068% of 330,000 active. AID 2052;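 active means response, share of CD8 T cells binding vesicles, and their 90th percentile fluorescence all below set limits, cut at about 80% in these data, passing the limit was not always enough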;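 further: values below 100% mean blocked vesicle binding to the CD8+ T cells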
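Also added: QL9-peptide-loaded Drosophila micro-vesicles bearing Ld, ICAM-1 and B7-1; Test system: purified 2C TCR transgenic mouse naive CD8+ T cells; Measured by: cytometric PE anti-B7-1 and Alexa647 anti-CD8 signals after 1% paraformaldehyde fixation; Timing: binding step 1.5 h, 37 °C, antibody labelling 20 min, ice.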
DSG3 Ab inh: blocks pemphigus antibody binding to human desmoglein-3. DSG3-coupled beads, scFv-anti-DSG3-GFP binding, flow cytometry; stronger effect = lower value. P32926. 0.48% of 310,000 active. binding (percent of control), % at 10 µM. AID 588358;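 active means binding more than 3 SD below its plate's average and above zero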;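 further: hits lower antibody fragment binding to DSG3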
Target sequence (P32926 whole entry, looked up, the tested form may be a part): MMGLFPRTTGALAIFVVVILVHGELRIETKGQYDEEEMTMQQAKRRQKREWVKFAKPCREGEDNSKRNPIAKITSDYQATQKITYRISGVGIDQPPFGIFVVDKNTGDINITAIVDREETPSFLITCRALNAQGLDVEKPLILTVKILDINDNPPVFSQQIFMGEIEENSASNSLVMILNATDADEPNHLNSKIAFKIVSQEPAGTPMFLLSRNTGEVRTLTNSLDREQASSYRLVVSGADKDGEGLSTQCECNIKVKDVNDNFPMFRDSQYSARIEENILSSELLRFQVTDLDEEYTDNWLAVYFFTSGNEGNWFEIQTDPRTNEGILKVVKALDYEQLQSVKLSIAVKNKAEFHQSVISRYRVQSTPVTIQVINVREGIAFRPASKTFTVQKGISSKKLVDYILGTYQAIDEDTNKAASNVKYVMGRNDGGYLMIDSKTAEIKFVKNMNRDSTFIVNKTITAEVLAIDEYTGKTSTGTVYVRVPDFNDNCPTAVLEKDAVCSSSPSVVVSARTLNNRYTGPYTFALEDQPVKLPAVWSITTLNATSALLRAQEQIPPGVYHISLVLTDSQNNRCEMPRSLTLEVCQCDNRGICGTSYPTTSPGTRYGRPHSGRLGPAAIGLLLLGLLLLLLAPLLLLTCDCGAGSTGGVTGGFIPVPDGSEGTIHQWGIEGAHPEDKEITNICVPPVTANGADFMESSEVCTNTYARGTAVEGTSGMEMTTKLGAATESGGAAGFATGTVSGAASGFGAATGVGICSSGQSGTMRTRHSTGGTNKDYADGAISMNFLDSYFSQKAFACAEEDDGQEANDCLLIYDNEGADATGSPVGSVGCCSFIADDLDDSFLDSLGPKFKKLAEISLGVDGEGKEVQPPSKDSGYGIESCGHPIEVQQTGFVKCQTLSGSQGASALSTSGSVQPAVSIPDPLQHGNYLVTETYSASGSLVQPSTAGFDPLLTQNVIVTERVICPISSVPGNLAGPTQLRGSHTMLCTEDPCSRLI
JMJD2C inh: inhibitors of human GASC-1 (JMJD2C) demethylase. AID 2099. GST-JMJD2C(1-420) H3K9me3 demethylation, DELFIA europium. inhibition, % at 2.35 µM. Q9H3R0. 0.069% of 330,000 active;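 active means more than half of a compound's replicate wells show inhibition beyond 50%, single wells judged on their own value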;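 further: signal counts dimethyl H3K9 product captured on neutravidin plate; 0% = median of DMSO wells and 100% = 0.3 times that DMSO median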
Arrestin-AP2 inh: human beta-arrestin and AP2 interaction inhibition. inhibition, % at 10 µM. 0.31% of 340,000 active. FITC-arrestin peptide / GST-AP2 beads, flow cytometry; AP2 beta2 appendage carries R879A mutation. AID 504490;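 active means inhibition above a set limit, near 3 SD of compounds lacking own fluorescence, cut at about 54% in these data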;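 further: plate controls were DMSO wells for no effect and 5 µM unlabelled arrestin peptide for full effect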
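Material – AP2 appendage R879A on GSH beads · Buffer or medium – PBS with 0.05% Tween 20 and 0.1% BSA · Probe or stimulus – fluorescein-tagged arrestin peptide at 50 nM final · Incubation – compound with beads 12 min RT, then probe 1 h RT · Detection – high-throughput flow cytometry of beads, ex 488, em 535 nm · Evaluation – percent response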
HDAC3 inhib: human HDAC3 inhibition. recombinant HDAC3, fluorogenic peptide/trypsin coupled, fluorescence. inhibition, % at 8.3 µM. O15379. 0.15% of 320,000 active; in the data active means inhibition above about 26%, passing the limit was not always enough
LANA-H2B inh: blocks KSHV LANA binding to histone H2A/H2B. Q9QR71. cell-free LANA-H2A/H2B peptide, fluorescence polarization. inhibition, % (no concentration beside the values). 0.6% of 320,000 active; in the data active means inhibition mostly above about 10%, no sharp cut-off; inactive means mostly below about 6.7%
The depositor's hits bear a star; i = inactive; u = inconclusive; x = not tested or not shown; + = active, no number; ! = repeats disagree. An excerpt weighted towards active compounds, which were near 1.6% of everything screened.

SMILES	T cell modulator	DSG3 Ab inh	JMJD2C inh	Arrestin-AP2 inh	HDAC3 inhib	LANA-H2B inh
CCCCNC(=O)C(=O)NCc1ccncc1	913	105	12	-19	0	-4
COc1ccc(OC)c(NC(=O)c2nc(-c3ccccc3)oc2C)c1	598	83*	15	-7	-1	2
CC(C)CCN1CC(=O)N2[C@@H](Cc3c([nH]c4ccccc34)C2(C)C)C1=O	271	96	4	-14	2	-1
Nc1cc(Cl)ccc1C(=O)OCC(=O)NCc1cccs1	0	106	1	-1	-9	0
O=C(CSC1=Nc2ccccc2C2CC=NN12)Nc1ccc(F)cc1Cl (stereo not drawn)	175	30*	x	8	1	-10
NC(=O)C1CCN(C(=O)CCSCc2ccccc2)CC1	527	101	14	-6	-3	0
CCc1ccc(N2CC(C(=O)N/N=C/c3ccccc3)CC2=O)cc1 (stereo not drawn)	i	x	0	11	2	3
CC(Sc1nc2ccccc2[nH]1)C(=O)NC1CCCCC1C (stereo not drawn)	49*	x	8	-13	0	-3
CCOc1cccc(-c2nn(-c3ccccc3)cc2/C=C(/C#N)C(=O)NCCCn2ccnc2)c1	197	97*	-4	-18	-2	4
CCN(CC(=O)Nc1c(F)cccc1F)C(=O)CSCc1ccc(C)cc1	x	98	x	x	x	x
CC(=O)c1c(C(C)=O)c(C)n(-c2cccc([N+](=O)[O-])c2)c1C	296	91	-178	-3	x	x
COc1cccc(-c2noc(C3CCCN(C(=O)Cc4ccccc4)C3)n2)c1 (stereo not drawn)	496	94	x	-3	-4	11*
Cc1ccc[n+](-c2nc([O-])sc2C=O)c1	124	97	4	-5	-3	29*
COc1ccc(CNC(=O)CSc2nc3nc(C)cc(C)n3n2)cc1	284	95	-7	1	-1	-7
O=C(NCc1ccc(F)cc1)C1CCCN(c2cnccn2)C1 (stereo not drawn)	87	73	-21	16	-2	-1
COc1ccc(C(C)(C)C)cc1NC(=O)c1c(C)noc1C	277	104	-4	6	-1	5
O=C(NO)c1ccc(OC(F)F)cc1	65	97	2	-4	73*	6
Cc1cnn(C(=O)c2ccccc2Br)c1	527	x	85*	x	9	-5
COc1ccccc1N(CC(=O)NC1CCCCC1)C(=O)CCC(=O)Nc1nccs1	236	106	5	16	u	-1
O=S(=O)(c1ccc(Cl)cc1)N1CCC(O)(c2cccnc2)CC1	0.0*	104	-2	43	1	5
COc1cc(C(=O)N2CCN(S(=O)(=O)c3cccc(F)c3)CC2)ccc1OCC(=O)N1CCOCC1	571	87*	-12	-1	x	x
CCc1c2ccccc2nn1-c1ccccc1C(=O)C(C)=O	328	111	-1	-8	-2	10*
c1ccc2[nH]c(SCc3cn4cccnc4n3)nc2c1	319	102	-30	-6	1	-2
COCCC(=O)N1CCC(Oc2ccc(C(=O)N3CCCC(CCCO)C3)cc2)CC1 (stereo not drawn)	155	x	9	-1	-6	18*
COc1ccc(-n2c(SCC(=O)Nc3ccc(C(=O)O)cc3)nnc2-c2ccccc2)cc1OC	34	96	3	-10	x	6
SMILES	T cell modulator	DSG3 Ab inh	JMJD2C inh	Arrestin-AP2 inh	HDAC3 inhib	LANA-H2B inh
Cn1c(SCC(=O)NN2C(=O)NC(C)(c3ccccc3)C2=O)nnc1-c1ccncc1 (stereo not drawn)	287	102	5	10	-1	-2
CC[C@@]1(C(=O)OC)N[C@H](CN(C)S(=O)(=O)c2ccc(C(C)(C)C)cc2)[C@@H]2C(=O)N(Cc3ccccc3)C(=O)[C@@H]21	281	96	3	31	-3	69*
COc1ccc2[nH]c3c(c2c1)CCNC3c1ccc([N+](=O)[O-])o1 (stereo not drawn)	426	94	1	5	15	21*
C=C(Br)CN1[C@@H](Cc2ccccc2)[C@H](O)[C@@]23C=C[C@@H](C[C@@H]2S1(=O)=O)O3	369	86*	-2	8	1	-2
CCOc1ccc2cc(C#N)c(SCC(=O)NC(C)CC)nc2c1 (stereo not drawn)	377	x	-19	x	-3	34*
CC(=O)Nc1ccc(NC(=O)COC(=O)Cc2c[nH]c3ccccc23)cc1	242	100	-5	-9	8	1

Screening data deposited in PubChem by several laboratories.
